Assay results reported in publication PMC7424198 (iScience, 2020).

Assay: Thermal unfolding monitored by CD spectroscopy
Type: physicochemical
Conditions: 20 μM protein, 10 mM phosphate buffer pH 7.4, 2 °C intervals, 20 to 90 °C
How it was run: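 TM read as the transition point from the first derivative of the CD thermal unfolding curve. Reversibility was checked by comparing spectra recorded before and after heating. The 202 nm signal was followed during denaturation to look for an isodichroic point, which would indicate a two-state helix–unfolded transition. Spectra were recorded on 20 μM protein in 10 mM phosphate buffer.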

In the case of aureocin A53, the “transition midpoint (TM) of thermal unfolding” value is reported as roughly 54 °C.
